# Mdm2 ligase inh: blocks human Mdm2 ubiquitin ligase activity; 0.11% of 210,000 active; signal enhancement, % at 5 µM; cell-based MDM2 ubiquitination luciferase reporter, 2 h; 0 = plate control, 100 = twice control, blank-subtracted;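 active means signal enhancement of 30% or more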;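 further: luminescence tracks abundance of the self-degrading MDM2-luciferase fusion protein; higher signal means inhibition of MDM2 E3 ligase activity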
#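 System: stable MDM2–luciferase fusion reporter cells / Input: 2000 cells seeded into each well / Schedule: 4 h settle plus 2 h compound, 37 °C / Compound: single-point 5 µM / Buffer or medium: cells held in DMEM / Benchmarks: control and blank well means / Evaluation: percent signal gain over controls, blank-subtracted / Measured by: luciferase luminescence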
# Redox H2O2 prof: compounds producing H2O2 with reducing agent – biochemical, NIH compound library profiling, artefact control for MLSCN library redox annotation, primary screen; DTT-dependent redox cycling H2O2, phenol red/HRP absorbance; 100% = 100 µM peroxide control, 0% = buffer; activation, % at 10 µM; 0.03% of 200,000 active; AID 878;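 active means activation of at least 50% relative to the plate's high and low controls in the primary single-dose screen; inactive means activation below 50%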;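 further: compound incubated with DTT at 0.8 mM final as the reducing agent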
# PKD1 inh: PKD1 (human) kinase inhibition; PKD1 kinase fluorescence polarization assay; 0.056% of 200,000 active; Q15139; inhibition, % (no concentration beside the values); in the data active means inhibition above about 50%
# p97 ATPase inh: human p97 ATPase inhibition | P55072 | recombinant p97 ATPase, Kinase-Glo ATP luminescence, 3 h | inhibition, % at 8 µM | 0.42% of 220,000 active; in the data active means inhibition above about 15%;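 further: 0% = DMSO vehicle and 100% = wells lacking enzyme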
# KCC2 mod: modulates chloride dependent transport by human KCC2. 2.2% of 190,000 active. AID 1456. KCC2 cells, thallium flux FluoZin-2 fluorescence. B-score of Tl+ flux slope (higher = more flux/activation; lower = inhibition) at 10 µM. Q9H2X9;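 active means thallium flux slope and its plate-corrected score both differing from the plate sample mean at a set confidence after two filtering rounds, in either direction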;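 further: slope of fluorescence scaled to starting intensity during 10 to 20 s after thallium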
# ROMK mod: modulates human ROMK potassium channel activity | P48048 | Tet-inducible ROMK, thallium flux fluorescence; actives lie on both sides | B-score at 10 µM | 2% of 130,000 active | AID 1918;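 active means signal ratio slope over the read window, or its plate-corrected B-score, at least 3 SD from the plate mean, either direction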;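 further: B-score of the F/F0 ratio slope over 7 to 12 s after thallium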
# Target sequence (P48048 whole entry, looked up): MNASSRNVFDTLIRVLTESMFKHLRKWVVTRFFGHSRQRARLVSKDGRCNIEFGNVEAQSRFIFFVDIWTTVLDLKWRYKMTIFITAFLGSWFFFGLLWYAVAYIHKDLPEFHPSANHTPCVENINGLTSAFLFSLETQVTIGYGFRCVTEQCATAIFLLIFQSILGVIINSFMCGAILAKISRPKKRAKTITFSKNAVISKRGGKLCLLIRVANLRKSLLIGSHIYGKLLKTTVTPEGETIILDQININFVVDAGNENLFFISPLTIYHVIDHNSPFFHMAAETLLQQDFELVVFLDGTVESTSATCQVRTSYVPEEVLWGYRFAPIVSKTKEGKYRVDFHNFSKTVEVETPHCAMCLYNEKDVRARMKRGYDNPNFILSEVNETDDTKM
# ROMK hit retest: retested hit modulating human ROMK potassium channel; shares compounds with ROMK mod; ROMK thallium flux, fluorescence ratio; stronger effect = lower value; normalized thallium flux (F/F0 slope) at 10 µM; 54% of 3,000 active;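 active means Flux at 10 µM at least 3 SD below or above vehicle control mean in one or both replicates; inconclusive means no clear call, values can overlap the other calls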
# The depositor's hits bear a star; ? = inconclusive; . = no result given. Rows were chosen to be rich in hits. Some 3.4% of all compounds tested hit in one or more screens of this group.
SMILES,Mdm2 ligase inh,Redox H2O2 prof,PKD1 inh,p97 ATPase inh,KCC2 mod,ROMK mod,ROMK hit retest
CCn1c(=O)n(CC)c2cc(S(=O)(=O)N3CCc4ccccc43)ccc21,-17,-4,6,1,-0.14,.,?
O=C(N/N=C/c1ccsc1)c1cc(-c2ccncc2)nc2ccccc12,-1,0,-13,-1,-0.0056,3*,0.081
COc1ccc2c(CC(=O)OCC(=O)Nc3ccc(S(N)(=O)=O)cc3)coc2c1,.,.,.,5,1.5,.,.
Cc1ccc(C(C)C)c(OCC(=O)Nc2ccccc2N2CCN(C)CC2)c1,-15,2,0,0,1.9,-2.9*,0.066*
CC1=NN(c2cccc(C(=O)O)c2)C(=O)/C1=C\C=C/c1ccccc1,31*,0,-3,3,-3.3,-8.3*,0.047*
O=C(Nc1cccnc1)c1cc(-c2ccccc2O)on1,-16,.,.,1,1.3,3*,?
Cc1cc(NC(=O)CSc2ccc(-c3cccc([N+](=O)[O-])c3)nn2)no1,-2,-1,2,1,-1.4,0.14,.
O=C(COc1ccc(CO)cc1Cl)Nc1ccc(F)cc1,-10,0,2,2,.,0.14,.
CCOc1ccc2nc(NC(=O)C(NS(=O)(=O)c3cccc4nsnc34)C(C)C)sc2c1 (stereo not given),-5,-1,9,-6,-0.98,.,0.056*
CC1(C)CNC(=O)c2sc(NC(=O)c3ccccc3Cl)nc2C1,16,-1,7,7,-1.5,-0.32,0.076
O=C(c1cccc(C(F)(F)F)c1)N1CCC(O)(CS(=O)(=O)Cc2ccc(Cl)cc2)CC1,0,-3,-5,3,-2.1,.,0.075
c1ccc2c(c1)CCN(c1ncnc3c1[nH]c1ccccc13)C2,-44,.,.,.,.,-2.9*,0.06*
CCN1CCN(CCNC(=O)c2ccc3c(c2)N(Cc2ccc(F)cc2)C(=O)/C(=C/c2ccccc2)S3)CC1,-2,-1,4,1,-1.8,-3.1*,0.073
CC1(C)CN(c2cccc(Br)c2)C1=O,7,-1,-2,3,.,2.1*,0.073
CC(C)C(=O)NC(c1cccs1)c1cc([N+](=O)[O-])c2cccnc2c1O (stereo not given),-7,0,-2,3,-0.33,.,.
COc1ccccc1C(=O)NC1CCCCCCC1,-11,1,6,-1,-0.95,-1.3,.
CCCCCN(C(=O)CN1CCC(Cc2ccccc2)CC1)c1c(N)n(CCCC)c(=O)[nH]c1=O,-7,-2,6,5,-1.2,-3.2*,0.061*
Cc1ccc(N(Cc2cc3ccc(C)cc3[nH]c2=O)C(=O)c2ccco2)c(C)c1,-5,.,.,-3,0.3,.,.
CCOC(=O)c1c(CSCc2ccccc2)oc2ccc(O)c(CN(C)C)c12,-17,.,.,1,-1.8,.,0.061*
CN(C)CCNC(=O)/C(=C/c1ccc(-c2ccc(Cl)cc2)o1)NC(=O)c1ccccc1,-5,0,2,-9,-1.7,-4.4*,0.06*
Cc1nc(CNC(=O)c2cc(COc3c(F)cccc3F)on2)cs1,-4,.,.,6,-1.3,.,.
CCS(=O)(=O)N1CCN(c2c(Cl)cccc2[N+](=O)[O-])CC1,-16,1,12,-6,.,.,.
O=[N+]([O-])c1ccc2nc(-c3ccccc3)cc(-c3ccccc3)c2c1,-1,1,-14,3,0.25,-0.22,.
COc1ccc(CCn2c(C)cc(C(=O)CSc3nc(N)cc(=O)[nH]3)c2C)cc1,4,-4,0,4,-0.00052,.,.
CCOC(=O)C1=C(C)OC(N)=C(C#N)C1c1cccs1 (stereo not given),-10,0,2,-1,-1.9,-0.91,.
SMILES,Mdm2 ligase inh,Redox H2O2 prof,PKD1 inh,p97 ATPase inh,KCC2 mod,ROMK mod,ROMK hit retest
CCN(C(=O)COC(=O)c1cccnc1Nc1ccccc1F)C1CCS(=O)(=O)C1 (stereo not given),-6,0,2,-17,2,-0.49,.
N#CC1=C(N)NC(SCc2ccc(Br)cc2)=C(C#N)C12CCCCC2,-5,-1,-4,1,-1.3,-3.9*,0.077
CCOC(=O)CCNC(=O)Nc1ccc2nc(C)n(Cc3ccccc3Cl)c(=O)c2c1,5,2,-1,1,1.4,.,.
COc1cc(/C=C2\SC(=S)N(NS(=O)(=O)c3ccccc3)C2=O)ccc1O,-12,.,.,5,-3.2,.,0.041*
CCC(C)NCCC(=O)Nc1ccc(Cl)c(S(=O)(=O)Nc2ccc(Cl)cc2)c1 (stereo not given),-13,-1,-2,-6,0.3,-4.1*,0.064*
COC(=O)c1ccccc1NC(=O)CSc1nc2ncccc2[nH]1,2,0,-12,2,-0.74,0.0062,.
COc1ccc(-c2c(NC(=O)c3ccco3)n(-c3ccc(C)cc3)nc(C)c2=O)cc1,-39,.,.,9,0.78,.,.
COc1cccc(CN(C)CC(=O)Nc2ccccc2C(C)C)c1,-9,0,-3,-4,-1,0.42,.
CCOc1ccc(C(=O)c2cc([N+](=O)[O-])ccc2N2CCOCC2)cc1,9,0,-1,0,0.12,6.7*,0.086
COc1ccc(Cl)cc1NC(=O)c1ocnc1C,12,0,-9,5,.,-0.35,.
COc1cc(Cl)c(C)cc1NC(=O)CNC(C)c1ccccc1OC (stereo not given),-5,0,8,-2,-0.22,-4*,0.061*
O=C(Nc1nnc(C(F)(F)F)s1)c1ccc(Br)s1,-41,0,-4,-1,-0.98,-3*,0.09
Cc1ccc(C(=O)c2cc([N+](=O)[O-])ccc2N2CCCCC2)c(C)c1,.,0,-6,-2,0.84,2.7*,0.083
CCn1c(C(=O)N2CCC(C(=O)N3CCN(c4ccccn4)CC3)CC2)cc2sccc21,-4,-1,-5,3,-0.81,.,0.075
COCCNC(=O)c1cnn2c(C(F)(F)F)cc(-c3ccc4c(c3)OCO4)nc12,-12,2,-2,5,0.19,0.16,.
N#CC(C#N)=C1C=CC=CN1/C(=C\c1ccco1)C(=O)c1ccccc1,-17,0,12,7,-1.8,-6*,0.036*
CCN(c1ccccc1)S(=O)(=O)c1ccc(N)c(OC)c1,-7,0,-4,-3,-0.13,3.5*,0.081
Cc1cc(Br)cn2ccnc12,-35,-4,1,7,0.095,1.2*,0.08
COc1ccc(/C=C(\NC(=O)/C=C/c2ccco2)C(=O)NCCc2nc3ccccc3[nH]2)cc1,.,0,0,12,0.34,0.021,.
O=C(O)CC(C(=O)O)N1C(=O)/C(=C/C=C/c2ccco2)SC1=S (stereo not given),-7,.,.,13,1,.,.
